STAT1 blocker: reduces IFN-gamma driven STAT1 reporter signal; NIH 3T3 STAT1-luciferase reporter, luminescence; inhibition, % at 5.5 µM; hit rate 0.35% among 200,000;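 active means inhibition above a set limit, the mean inhibition across all tested compounds plus 3 SD, cut at about 34% in these data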;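 further: 0% = IFN-gamma with DMSO and 100% = IFN-gamma with 300 µM nifuroxazide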
STAT3 act: STAT3 signaling activation | activation (% of control), % at 5.6 µM | U3A cells, IL-6 STAT3-luciferase reporter, luminescence; 100% = signal with IL-6 EC80 alone | hit rate 0.91% among 190,000 | AID 871;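 active means activation above the screen-wide mean of compound activation plus 3 SD, cut at about 130% in these data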;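 further: 0% = background luminescence of wells with medium and substrate only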
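Material: STAT1-lacking human U3A cells, STAT3 luciferase reporter | Benchmarks: IL-6-only wells as 100% reference | Probe or stimulus: IL-6 (33 ng/mL) | Timing: Compound 1 h, then IL-6 6 h at 37 °C | Detection: Luminescence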
STAT3 inh: STAT3 signaling inhibition. U3A cells, IL-6 STAT3-luciferase reporter, luminescence; host cell line lacks STAT1. inhibition, % at 5.5 µM. hit rate 0.89% among 190,000;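 active means inhibition above the mean inhibition across all screened compounds plus 3 SD, cut at about 44% in these data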;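 further: 0% = DMSO only wells and 100% = 100 µM nifuroxazide control wells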
HSP90 refold inh: blocks HSP90-mediated luciferase refolding in reticulocyte lysate; inhibition, % at 5.6 µM; AID 1789; hit rate 0.91% among 290,000; Rabbit reticulocyte lysate, luciferase refolding luminescence, 3 h;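 active means inhibition above the screen-wide mean plus 3 SD, computed separately per campaign, cut at about 16% in these data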;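 further: 0% = DMSO wells and 100% = 60 µM geldanamycin wells; inhibitors lower the luminescence because luciferase stays unfolded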
An asterisk follows results filed as active. The list is not random: actives were taken first. Their share in the collection is about 2%.

What do the screens show for `Cc1ccc(-c2nc(-c3ccccn3)no2)cc1Cl`?
STAT1 blocker: 79*; STAT3 act: 15; STAT3 inh: 99*; HSP90 refold inh: 64*

Results for COc1ccccc1C1CC(c2cccs2)=Nc2ccccc2S1 (configuration not stated) ?
STAT1 blocker: -13; STAT3 act: 133*; STAT3 inh: -34; HSP90 refold inh: 11

Results for C=CCn1nnnc1-c1cc(Cl)cc(Cl)c1 ?
STAT1 blocker: -8; STAT3 act: 99; STAT3 inh: 4; HSP90 refold inh: -2

What do the screens show for `CC(C)c1ccc(OCc2cccc(C(=O)N/N=C/c3cccnc3)c2)cc1`?
STAT1 blocker: 36*; STAT3 act: 53; STAT3 inh: 57*; HSP90 refold inh: 11

Results for CC(c1ccco1)N(C(=O)COc1ccc(Cl)cc1Cl)c1ccccn1 (configuration not stated) ?
STAT1 blocker: -24; STAT3 act: 85; STAT3 inh: 23; HSP90 refold inh: 42*

How did O=C(c1ccc2nc(N3CCCCC3)sc2c1)N1CCN(Cc2ccc3c(c2)OCO3)CC1 do in these assays?
STAT1 blocker: -15; STAT3 act: 98; STAT3 inh: 2; HSP90 refold inh: 31*

How did CN1CCN(c2ccc(CNC(=O)c3cc4ccccc4o3)cc2)CC1 do in these assays?
HSP90 refold inh: -1

How did O=C(c1ccc(OC2CCN(Cc3ccccn3)CC2)cc1)N1CCC[C@H]1CO do in these assays?
HSP90 refold inh: 16*

Results for CCOC(=O)C1CCCN(C(=O)C(=O)c2cn(CC(=O)N3CCOCC3)c3ccccc23)C1 (configuration not stated) ?
HSP90 refold inh: -2

Results for Oc1ccc(-c2csc(-c3c[nH]c4ccccc34)n2)c(O)c1 ?
STAT1 blocker: -49; STAT3 act: 158*; STAT3 inh: -60; HSP90 refold inh: -5

What do the screens show for `CCO[C@@H]1OC(C(=O)NCc2nc3ccccc3[nH]2)=C[C@H](c2cn(C(C)=O)c3ccccc23)[C@H]1CCCO`?
STAT1 blocker: 8; HSP90 refold inh: 16*

Results for O=C(c1ccc(COc2ccccc2Cl)o1)N1CCCC1 ?
STAT1 blocker: 35*; STAT3 act: 84; STAT3 inh: 19; HSP90 refold inh: 6

What do the screens show for `O=C(NCC1CCN(C(=O)c2c(F)c(F)c(F)c(F)c2F)CC1)c1c(F)c(F)c(F)c(F)c1F`?
HSP90 refold inh: -8

Results for O=C(Nc1ccc2c(c1)CCC2)c1ccc(Cl)nc1 ?
STAT1 blocker: -71; STAT3 act: 137*; STAT3 inh: -28; HSP90 refold inh: -4

What do the screens show for `O=C(N=C1SC2CS(=O)(=O)CC2N1c1cccc(Cl)c1Cl)C1CCCO1` (configuration not stated)?
HSP90 refold inh: -5

Results for Nc1c(C(=O)Nc2ccc(Cl)cc2)oc2ccccc12 ?
STAT1 blocker: -78; STAT3 act: 173*; STAT3 inh: -75; HSP90 refold inh: -4

What do the screens show for `O=C(Nc1cccc(NC(=O)c2ccc([N+](=O)[O-])o2)c1)c1ccco1`?
HSP90 refold inh: 2

How did COc1cccc(NC(=O)CSc2ncnc3c2cnn3Cc2ccccc2)c1 do in these assays?
STAT1 blocker: -2; STAT3 act: 91; STAT3 inh: 11; HSP90 refold inh: 5

Results for N#C/C(=C/c1ccc(N2CCCCC2)o1)c1cccc(F)c1 ?
STAT1 blocker: -49; STAT3 act: 136*; STAT3 inh: -34; HSP90 refold inh: 6

What do the screens show for `COc1cc(NC(=O)c2cc3ccccc3o2)c(OC)cc1Cl`?
STAT1 blocker: 1; STAT3 act: 154*; STAT3 inh: -57; HSP90 refold inh: -1

Results for Cc1nn(C(C)C(=O)NCCN2CCCC2)c(=O)c2c1sc1ccccc12 (configuration not stated) ?
HSP90 refold inh: 0

Results for CC(=O)c1ccc(N2CCN(S(=O)(=O)c3c(C(=O)N4CCCC4)c(C)n(C)c3C)CC2)cc1 ?
HSP90 refold inh: -5

How did COc1ccccc1NC(=O)C(=O)Nc1ccccn1 do in these assays?
STAT1 blocker: -39; STAT3 act: 141*; STAT3 inh: -52; HSP90 refold inh: 4

How did O=[N+]([O-])c1ccccc1N/N=C/c1c[nH]c2ccccc12 do in these assays?
STAT1 blocker: -57; STAT3 act: 203*; STAT3 inh: -118; HSP90 refold inh: -4

What do the screens show for `Cn1cccc1C(=O)C(=O)Nc1cccc(Cl)c1Cl`?
STAT1 blocker: -53; STAT3 act: 157*; STAT3 inh: -71; HSP90 refold inh: -3

Results for CNC(=O)c1cc2c(s1)CCCCCC2 ?
STAT1 blocker: 0; STAT3 act: 98; STAT3 inh: 6; HSP90 refold inh: 8

Results for Cc1ccc(C23CC4CC(CC(C(=O)NC(C(=O)O)C(C)C)(C4)C2)C3)cc1 (configuration not stated) ?
HSP90 refold inh: 0

How did S=C(Nc1cccc(Cl)c1Cl)N1CCCC1 do in these assays?
HSP90 refold inh: 3

Results for Cc1cc(C)cc(NS(=O)(=O)c2ccc(NC(=O)C3CCCCC3C(=O)O)cc2)c1 (configuration not stated) ?
STAT1 blocker: 2; STAT3 act: 99; STAT3 inh: -2; HSP90 refold inh: 4

How did O=C(O)Cc1c(-c2ccccc2)c2cc(Cl)ccc2[nH]c1=O do in these assays?
HSP90 refold inh: -2

How did Cn1c(=N)n(CC(=O)c2cccs2)c2ccccc21 do in these assays?
STAT1 blocker: -36; STAT3 act: 137*; STAT3 inh: -36; HSP90 refold inh: 0

How did Cn1c(Sc2ccc(Br)cc2)c(C=O)c2ccccc21 do in these assays?
STAT1 blocker: 16; STAT3 act: 157*; STAT3 inh: -49; HSP90 refold inh: 0

How did C/C(=N\O)c1sc(-c2ccccc2)nc1C do in these assays?
STAT1 blocker: -63; STAT3 act: 106; STAT3 inh: 4; HSP90 refold inh: -3

How did CC(O)CNCCCOc1ccccc1OCc1ccccc1 (configuration not stated) do in these assays?
STAT1 blocker: -3; STAT3 act: 94; STAT3 inh: 9; HSP90 refold inh: 17*

How did COCCNC(=S)NNc1ccccc1[N+](=O)[O-] do in these assays?
STAT1 blocker: -4; STAT3 act: 136*; STAT3 inh: -41; HSP90 refold inh: -1

Results for Cc1cc(/C=N/Nc2ccc([N+](=O)[O-])cn2)c(C)n1-c1ccccc1 ?
STAT1 blocker: -27; STAT3 act: 116; STAT3 inh: -19; HSP90 refold inh: 16*

What do the screens show for `c1ccc(C2=NNC(=NCc3ccc4c(c3)OCO4)SC2)cc1`?
STAT1 blocker: -3; STAT3 act: 116; STAT3 inh: -12; HSP90 refold inh: 1

What do the screens show for `CCn1nc(C(=O)OCC(=O)c2cc(C)n(Cc3cccs3)c2C)c2ccccc2c1=O`?
STAT1 blocker: -17; STAT3 act: 107; STAT3 inh: -4; HSP90 refold inh: 33*

How did COc1cc(/C=C2\CCOC2=O)cc(OC)c1OC do in these assays?
HSP90 refold inh: 5

How did COc1cccc(C(=O)Nc2ccc(NC(=O)C3CCCCC3)nc2)c1 do in these assays?
HSP90 refold inh: -2

How did Cc1ccc(NC(=O)c2ccc3ccccc3n2)nc1 do in these assays?
STAT1 blocker: -51; STAT3 act: 153*; STAT3 inh: -52; HSP90 refold inh: -1

Results for CCOc1cc(/C=C(\C#N)C(=O)Nc2ccccc2C(=O)O)ccc1OC(=O)c1ccc(C)cc1 ?
HSP90 refold inh: -2

Screens (PubChem)
